ChEMBL document CHEMBL1134521, “Characterization of melanocortin NDP-MSH agonist peptide fragments at the mouse central and peripheral melanocortin receptors” (J Med Chem, 2001)
Where a SMILES comes first, the peptide text is derived from it. [ ]: non-standard residue; d: D form.

Experiments:
Melanocortin receptor 5 [1] = target: T1, Melanocortin receptor 5 (Mus musculus, UniProt P41149); assay: Functional activity at the mouse melanocortin 5 receptor
Summary of the method: (§1)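 HEK-293 cells stably expressing the mouse receptor (calcium phosphate transfection, G418 1 mg/mL), transfected with CRE/β-galactosidase reporter. Lysates read at OD405 with ONPG at 37 °C, normalized to protein and forskolin (10^-4 M) response. EC50 from curve fit, at least three independent experiments.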

Melanocortin receptor 4 = Melanocortin receptor 4 (Mus musculus, UniProt P56450); assay: Functional activity at the mouse melanocortin 4 receptor; summary of the method: as §1
Sequence of Melanocortin receptor 4 (P56450 whole entry): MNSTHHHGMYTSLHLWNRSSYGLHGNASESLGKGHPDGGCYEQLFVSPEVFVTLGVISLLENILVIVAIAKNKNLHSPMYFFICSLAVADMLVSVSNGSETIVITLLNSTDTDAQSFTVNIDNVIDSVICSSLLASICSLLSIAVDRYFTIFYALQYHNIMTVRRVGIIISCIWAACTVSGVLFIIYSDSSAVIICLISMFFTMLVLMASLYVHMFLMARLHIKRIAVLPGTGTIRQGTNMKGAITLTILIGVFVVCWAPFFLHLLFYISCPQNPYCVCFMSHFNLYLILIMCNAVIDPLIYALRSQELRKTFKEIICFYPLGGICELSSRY

[2] = target: T2, Melanocyte-stimulating hormone receptor (Mus musculus, UniProt Q01727); assay: Functional activity at the mouse melanocortin 1 receptor; summary of the method: as §1
T2 sequence (Q01727 whole entry): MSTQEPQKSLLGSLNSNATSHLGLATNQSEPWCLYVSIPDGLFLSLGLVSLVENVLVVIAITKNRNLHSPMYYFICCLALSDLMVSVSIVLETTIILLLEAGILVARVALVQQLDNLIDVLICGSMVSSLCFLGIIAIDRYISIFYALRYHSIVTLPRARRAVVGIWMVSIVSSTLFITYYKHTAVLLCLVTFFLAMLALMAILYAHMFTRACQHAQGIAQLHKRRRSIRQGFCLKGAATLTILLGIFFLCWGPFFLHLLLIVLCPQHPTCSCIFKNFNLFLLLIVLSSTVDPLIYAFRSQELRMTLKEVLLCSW

Melanocortin receptor 3 [3] = target: T3, Melanocortin receptor 3 (Mus musculus, UniProt P33033); assay: Functional activity at the mouse melanocortin 3 receptor; summary of the method: as §1
T3 sequence (P33033 whole entry): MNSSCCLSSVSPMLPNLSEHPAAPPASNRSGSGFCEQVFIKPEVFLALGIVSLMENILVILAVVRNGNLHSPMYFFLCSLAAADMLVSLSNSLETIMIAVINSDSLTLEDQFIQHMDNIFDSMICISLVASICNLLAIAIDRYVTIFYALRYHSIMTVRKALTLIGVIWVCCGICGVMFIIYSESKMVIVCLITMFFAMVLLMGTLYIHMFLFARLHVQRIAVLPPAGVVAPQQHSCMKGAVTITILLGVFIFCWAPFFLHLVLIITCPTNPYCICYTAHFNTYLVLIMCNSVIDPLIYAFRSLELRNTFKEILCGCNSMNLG

[4] = target: T2, Melanocyte-stimulating hormone receptor; assay: Functional activity at the mouse melanocortin 1 receptor at 100 uM; Slight agonist
Melanocortin receptor 5 [5] = target: T1, Melanocortin receptor 5; assay: Functional activity at the mouse melanocortin 5 receptor at 100 uM; Slight agonist
Melanocortin receptor 3 [6] = target: T3, Melanocortin receptor 3; assay: Functional activity at the mouse melanocortin 3 receptor at 100 uM; Slight agonist

T1 sequence (P41149 whole entry): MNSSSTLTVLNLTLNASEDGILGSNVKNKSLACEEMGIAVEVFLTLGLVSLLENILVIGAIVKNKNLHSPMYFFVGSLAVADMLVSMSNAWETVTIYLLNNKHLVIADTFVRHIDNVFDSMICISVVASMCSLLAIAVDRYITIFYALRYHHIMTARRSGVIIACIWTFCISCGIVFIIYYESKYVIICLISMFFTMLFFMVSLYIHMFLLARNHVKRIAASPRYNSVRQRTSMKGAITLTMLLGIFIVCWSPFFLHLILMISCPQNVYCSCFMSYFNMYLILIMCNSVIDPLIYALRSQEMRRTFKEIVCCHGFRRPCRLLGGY

SMILES: CC(=O)N[C@@H](Cc1cnc[nH]1)C(=O)N[C@H](Cc1ccccc1)C(=O)N[C@@H](CCCN=C(N)N)C(=O)N[C@@H](Cc1c[nH]c2ccccc12)C(N)=O
- EC50 (Melanocortin receptor 5 [1]): 3.46 nM
- EC50 (Melanocortin receptor 4): 10.2 nM

SMILES: CCCC[C@H](NC(C)=O)C(=O)N[C@@H](CCC(=O)O)C(=O)N[C@@H](Cc1c[nH]cn1)C(=O)N[C@H](Cc1ccccc1)C(=O)N[C@@H](CCCN=C(N)N)C(=O)N[C@@H](Cc1c[nH]c2ccccc12)C(=O)NCC(N)=O
- EC50 [2]: 0.045 nM
- EC50 (Melanocortin receptor 5 [1]): 0.59 nM
- EC50 (Melanocortin receptor 4): 0.94 nM
- EC50 (Melanocortin receptor 3 [3]): 0.39 nM

SMILES: CCCC[C@H](NC(C)=O)C(=O)N[C@@H](CCC(=O)O)C(=O)N[C@@H](Cc1c[nH]cn1)C(=O)N[C@H](Cc1ccccc1)C(=O)N[C@@H](CCCN=C(N)N)C(=O)N[C@@H](Cc1c[nH]c2ccccc12)C(N)=O
- EC50 [2]: 0.034 nM
- EC50 (Melanocortin receptor 5 [1]): 0.39 nM
- EC50 (Melanocortin receptor 4): 0.45 nM
- EC50 (Melanocortin receptor 3 [3]): 0.26 nM

SMILES: CC(=O)N[C@@H](Cc1c[nH]cn1)C(=O)N[C@@H](Cc1ccccc1)C(=O)N[C@@H](CCCN=C(N)N)C(=O)N[C@H](Cc1c[nH]c2ccccc12)C(N)=O
- EC50 (Melanocortin receptor 5 [1]): 317 nM
- EC50 (Melanocortin receptor 4): 6620 nM

SMILES: CC(=O)N[C@@H](CCC(=O)O)C(=O)N[C@@H](Cc1c[nH]cn1)C(=O)N[C@H](Cc1ccccc1)C(=O)N[C@@H](CCCN=C(N)N)C(=O)N[C@@H](Cc1c[nH]c2ccccc12)C(N)=O
- EC50 [2]: 8.94 nM
- EC50 (Melanocortin receptor 5 [1]): 0.42 nM
- EC50 (Melanocortin receptor 4): 4.31 nM
- EC50 (Melanocortin receptor 3 [3]): 15.2 nM

SMILES: CCCC[C@H](NC(=O)[C@H](CO)NC(=O)[C@H](Cc1ccc(O)cc1)NC(=O)[C@H](CO)NC(C)=O)C(=O)N[C@@H](CCC(=O)O)C(=O)N[C@@H](Cc1c[nH]cn1)C(=O)N[C@H](Cc1ccccc1)C(=O)N[C@@H](CCCN=C(N)N)C(=O)N[C@@H](Cc1c[nH]c2ccccc12)C(=O)NCC(=O)N[C@@H](CCCCN)C(N)=O
- EC50 [2]: 0.018 nM
- EC50 (Melanocortin receptor 5 [1]): 0.46 nM
- EC50 (Melanocortin receptor 4): 0.44 nM
- EC50 (Melanocortin receptor 3 [3]): 0.16 nM

SMILES: CC(=O)N[C@@H](Cc1c[nH]cn1)C(=O)N[C@H](Cc1ccccc1)C(=O)N[C@@H](CCCN=C(N)N)C(=O)N[C@@H](Cc1c[nH]c2ccccc12)C(=O)NCC(=O)N[C@@H](CCCCN)C(=O)N1CCC[C@H]1C(=O)N[C@H](C(N)=O)C(C)C
- EC50 [2]: 0.49 nM
- EC50 (Melanocortin receptor 5 [1]): 0.17 nM
- EC50 (Melanocortin receptor 4): 0.45 nM
- EC50 (Melanocortin receptor 3 [3]): 6.82 nM

SMILES: CCCC[C@H](NC(=O)[C@H](CO)NC(=O)[C@H](Cc1ccc(O)cc1)NC(=O)[C@H](CO)NC(C)=O)C(=O)N[C@@H](CCC(=O)O)C(=O)N[C@@H](Cc1cnc[nH]1)C(=O)N[C@H](Cc1ccccc1)C(=O)N[C@@H](CCCNC(=N)N)C(=O)N[C@@H](Cc1c[nH]c2ccccc12)C(N)=O
- EC50 [2]: 0.036 nM
- EC50 (Melanocortin receptor 5 [1]): 0.53 nM
- EC50 (Melanocortin receptor 4): 0.78 nM
- EC50 (Melanocortin receptor 3 [3]): 0.29 nM

SMILES: CCCC[C@H](NC(C)=O)C(=O)N[C@@H](CCC(=O)O)C(=O)N[C@@H](Cc1cnc[nH]1)C(=O)N[C@H](Cc1ccccc1)C(=O)N[C@@H](CCCNC(=N)N)C(=O)N[C@@H](Cc1c[nH]c2ccccc12)C(=O)NCC(=O)N[C@@H](CCCCN)C(=O)N1CCC[C@H]1C(=O)N[C@H](C(N)=O)C(C)C
- EC50 [2]: 0.021 nM
- EC50 (Melanocortin receptor 5 [1]): 0.46 nM
- EC50 (Melanocortin receptor 4): 0.32 nM
- EC50 (Melanocortin receptor 3 [3]): 0.11 nM

SMILES: CC(=O)N[C@@H](Cc1cnc[nH]1)C(=O)N[C@H](Cc1ccccc1)C(=O)N[C@@H](CCCNC(=N)N)C(=O)N[C@H](Cc1c[nH]c2ccccc12)C(N)=O
- EC50 (Melanocortin receptor 5 [1]): 61.3 nM
- EC50 (Melanocortin receptor 4): 154 nM

SMILES: CC(=O)N[C@@H](Cc1c[nH]cn1)C(=O)N[C@@H](Cc1ccccc1)C(=O)N[C@@H](CCCN=C(N)N)C(=O)N[C@@H](Cc1c[nH]c2ccccc12)C(N)=O
- EC50 (Melanocortin receptor 5 [1]): 103 nM
- EC50 (Melanocortin receptor 4): 2110 nM

SMILES: CC(=O)N[C@H](Cc1ccccc1)C(=O)N[C@@H](CCCN=C(N)N)C(=O)N[C@H](Cc1c[nH]c2ccccc12)C(N)=O
- EC50 [4]: Partial agonist
- EC50 (Melanocortin receptor 5 [1]): 6880 nM
- EC50 (Melanocortin receptor 4): 11200 nM
- EC50 (Melanocortin receptor 3 [3]): > 100000 nM

SMILES: CC(=O)N[C@@H](Cc1ccccc1)C(=O)N[C@@H](CCCN=C(N)N)C(=O)N[C@@H](Cc1c[nH]c2ccccc12)C(N)=O (Ac-Phe-Arg-Trp-NH2)
- EC50 (Melanocortin receptor 5 [5]): Partial agonist

SMILES: CC(=O)N[C@@H](Cc1ccccc1)C(=O)N[C@@H](CCCNC(=N)N)C(=O)N[C@@H](Cc1c[nH]c2ccccc12)C(N)=O (Ac-Phe-Arg-Trp-NH2)
- EC50 [2]: 5870 nM
- EC50 (Melanocortin receptor 4): > 100000 nM
- EC50 (Melanocortin receptor 3 [3]): > 100000 nM

SMILES: CC(=O)N[C@H](Cc1ccccc1)C(=O)N[C@@H](CCCN=C(N)N)C(=O)N[C@@H](Cc1c[nH]c2ccccc12)C(N)=O (Ac-[dF]-Arg-Trp-NH2)
- EC50 [2]: 4540 nM
- EC50 (Melanocortin receptor 5 [1]): 1660 nM
- EC50 (Melanocortin receptor 4): 2320 nM
- EC50 (Melanocortin receptor 3 [6]): Partial agonist
